From ChEMBL document CHEMBL1122187, “Synthesis and antiviral activity of certain carbamoylpyrrolopyrimidine and pyrazolopyrimidine nucleosides” (1982)

Assays:
Vero [1] = test: Percentage plaque reduction was determined against Sandfly fever (SF) virus in african green monkey kidney (vero,V) at a conc of <25 ug/mL. Toxic level(320 ug/mL); format: functional, Chlorocebus sabaeus
Method in brief: (§1)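 Infected Vero 24-well monolayers: virus adsorbed 1 h at 37 °C, then overlaid with agar holding dilutions of compound and incubated again at 37 °C with CO₂. Plaques were stained with crystal violet and counted. Inhibition was scored as % plaque reduction bands (10-30%, 31-60%, 61-90%), each tied to a drug concentration range.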

Vero [2] = test: In vitro antiviral activity against vaccinia(VV) virus was determined in african green monkey kidney (vero,V) expressed as virus rating. Toxic level(320 ug/mL); format: functional, Chlorocebus sabaeus
Method in brief: (§2)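 Cell monolayers (18 h) infected with 320 TCID50 of virus. Compound was added within 15–30 min at half-log dilutions from 1000 to 1 μg/mL. After 72 h at 37 °C in 5% CO2, CPE was scored 0–4 by microscopy. VR = sum of (virus control − treated) scores, halved at partially toxic levels, divided by 10 × test cups per drug level.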

Vero [3] = test: Percentage plaque reduction was determined against yellow fever (YF) virus in african green monkey kidney (vero,V).Toxic level(320 ug/mL); 10-30; format: functional, Chlorocebus sabaeus
Vero [4] = test: In vitro antiviral activity against herpes simplex type 1 (HSV-1) virus was determined in african green monkey kidney (vero,V) expressed as virus rating. Toxic level(320 ug/mL); format: functional, Chlorocebus sabaeus; method in brief: as §2
Vero [5] = test: Percentage plaque reduction was determined against venezuelan equine encephalitis (VEE) virus in african green monkey kidney (vero,V) at a conc of <25 ug/mL. Toxic level(320 ug/mL); format: functional, Chlorocebus sabaeus
Vero [6] = test: Percentage plaque reduction was determined against Sandfly fever (SF) virus in african green monkey kidney (vero,V) at a conc of 100-250 ug/mL. Toxic level(320 ug/mL); format: functional, Chlorocebus sabaeus
Vero [7] = test: Percentage plaque reduction was determined against Sandfly fever (SF) virus in african green monkey kidney (vero,V) at a conc of 25-100 ug/mL. Toxic level(320 ug/mL); format: functional, Chlorocebus sabaeus
Vero [8] = test: Percentage plaque reduction was determined against Sandfly fever (SF) virus in african green monkey kidney (vero,V) at a conc of 250-500 ug/mL. Toxic level(320 ug/mL); format: functional, Chlorocebus sabaeus
Vero [9] = test: Percentage plaque reduction was determined against venezuelan equine encephalitis (VEE) virus in african green monkey kidney (vero,V) at a conc of 25-100 ug/mL. Toxic level(320 ug/mL); format: functional, Chlorocebus sabaeus
Vero [10] = test: In vitro antiviral activity against parainfluenza type 3(para 3) virus was determined in african green monkey kidney (vero,V) expressed as virus rating. Toxic level(320 ug/mL); format: functional, Chlorocebus sabaeus; method in brief: as §2
Vero [11] = test: Percentage plaque reduction was determined against venezuelan equine encephalitis (VEE) virus in african green monkey kidney (vero,V) at a conc of 100-250 ug/mL. Toxic level(320 ug/mL); format: functional, Chlorocebus sabaeus
Vero [12] = test: Percentage plaque reduction was determined against venezuelan equine encephalitis (VEE) virus in african green monkey kidney (vero,V) at a conc of 250-500 ug/mL. Toxic level(320 ug/mL); format: functional, Chlorocebus sabaeus
Vero [13] = test: Percentage plaque reduction was determined against rift valley fever(RVF) virus in african green monkey kidney (vero,V) at a conc of 250-500 ug/mL. Toxic level(320 ug/mL); 10-30; format: functional, Chlorocebus sabaeus
Vero [14] = test: In vitro antiviral activity against vaccinia(VV) virus was determined in african green monkey kidney (vero,V) expressed as virus rating. Toxic level(1000 ug/mL); format: functional, Chlorocebus sabaeus; method in brief: as §2
Vero [15] = test: In vitro antiviral activity against herpes simplex type 1 (HSV-1) virus was determined in african green monkey kidney (vero,V) expressed as virus rating. Toxic level(1000 ug/mL); format: functional, Chlorocebus sabaeus; method in brief: as §2
Vero [16] = test: Percentage plaque reduction was determined against venezuelan equine encephalitis (VEE) virus in african green monkey kidney (vero,V) at a conc of 250-500 ug/mL. Toxic level(1000 ug/mL); format: functional, Chlorocebus sabaeus
Vero [17] = test: Percentage plaque reduction was determined against Sandfly fever (SF) virus in african green monkey kidney (vero,V) at a conc of 25-100 ug/mL. Toxic level(1000 ug/mL); 61-90; format: functional, Chlorocebus sabaeus
Vero [18] = test: Percentage plaque reduction was determined against venezuelan equine encephalitis (VEE) virus in african green monkey kidney (vero,V) at a conc of <25 ug/mL. Toxic level(1000 ug/mL); format: functional, Chlorocebus sabaeus
Vero [19] = test: Percentage plaque reduction was determined against venezuelan equine encephalitis (VEE) virus in african green monkey kidney (vero,V) at a conc of 25-100 ug/mL. Toxic level(1000 ug/mL); format: functional, Chlorocebus sabaeus
Vero [20] = test: Percentage plaque reduction was determined against pichinde(PICH) virus in african green monkey kidney (vero,V).Toxic level(1000 ug/mL); 10-30; format: functional, Chlorocebus sabaeus; method in brief: as §1
Vero [21] = test: Percentage plaque reduction was determined against yellow fever(YF) virus in african green monkey kidney (vero,V).Toxic level(1000 ug/mL); 61-90; format: functional, Chlorocebus sabaeus
Vero [22] = test: In vitro antiviral activity against parainfluenza type 3(para 3) virus was determined in african green monkey kidney (vero,V) expressed as virus rating. Toxic level(1000 ug/mL); format: functional, Chlorocebus sabaeus; method in brief: as §2
Vero [23] = test: Percentage plaque reduction was determined against rift valley fever(RVF) virus in african green monkey kidney (vero,V) at a conc of 250-500 ug/mL. Toxic level(1000 ug/mL); 10-30; format: functional, Chlorocebus sabaeus
Vero [24] = test: Percentage plaque reduction was determined against venezuelan equine encephalitis (VEE) virus in african green monkey kidney (vero,V) at a conc of 100-250 ug/mL. Toxic level(1000 ug/mL); format: functional, Chlorocebus sabaeus
Vero [25] = test: In vitro antiviral activity against vaccinia(VV) virus was determined in african green monkey kidney (vero,V) expressed as virus rating. Toxic level(>1000 ug/mL); format: functional, Chlorocebus sabaeus; method in brief: as §2
Vero [26] = test: In vitro antiviral activity against parainfluenza type 3(para 3) virus was determined in african green monkey kidney (vero,V) expressed as virus rating. Toxic level(>1000 ug/mL); format: functional, Chlorocebus sabaeus; method in brief: as §2
Vero [27] = test: In vitro antiviral activity against herpes simplex type 1 (HSV-1) virus was determined in african green monkey kidney (vero,V) expressed as virus rating. Toxic level(>1000 ug/mL); format: functional, Chlorocebus sabaeus; method in brief: as §2
HEp-2 [28] = test: In vitro antiviral activity against parainfluenza type-3 (para 3) virus was determined in human laryngeal epithelioma (HEp-2,H)expressed as virus rating. Toxic level(320 ug/mL); format: functional; method in brief: as §2
HEp-2 [29] = test: In vitro antiviral activity against herpes simplex type 1 (HSV-1) virus was determined in human laryngeal epithelioma (HEp-2,H)expressed as virus rating. Toxic level(320 ug/mL); format: functional; method in brief: as §2
HEp-2 [30] = test: In vitro antiviral activity against vaccinia(VV) virus was determined in human laryngeal epithelioma (HEp-2,H)expressed as virus rating. Toxic level (320 ug/mL); format: functional; method in brief: as §2
Vero [31] = test: In vitro antiviral activity against parainfluenza type 3(para 3) virus was determined in african green monkey kidney (vero,V) expressed as virus rating.; format: functional, Chlorocebus sabaeus; method in brief: as §2
Vero [32] = test: In vitro antiviral activity against vaccinia(VV) virus was determined in african green monkey kidney (vero,V) expressed as virus rating.; format: functional, Chlorocebus sabaeus; method in brief: as §2
HEp-2 [33] = test: In vitro antiviral activity against vaccinia(VV) virus was determined in human laryngeal epithelioma (HEp-2,H)expressed as virus rating. Toxic level(100 ug/mL); format: functional; method in brief: as §2
HEp-2 [34] = test: In vitro antiviral activity against parainfluenza type 3(para 3) virus was determined in human laryngeal epithelioma (HEp-2,H)expressed as virus rating. Toxic level(100 ug/mL); format: functional; method in brief: as §2
HEp-2 [35] = test: In vitro antiviral activity against herpes simplex type 1 (HSV-1) virus was determined in human laryngeal epithelioma (HEp-2,H)expressed as virus rating. Toxic level(100 ug/mL); format: functional; method in brief: as §2
HEp-2 [36] = test: In vitro antiviral activity against vaccinia(VV) virus was determined in human laryngeal epithelioma (HEp-2,H)expressed as virus rating. Toxic level(>1000 ug/mL); format: functional; method in brief: as §2
Vero [37] = test: Percentage plaque reduction was determined against venezuelan equine encephalitis (VEE) virus in african green monkey kidney (vero,V) at a conc of 250-500 ug/mL. Toxic level(>1000 ug/mL); 10-30; format: functional, Chlorocebus sabaeus
Vero [38] = test: Percentage plaque reduction was determined against pichinde(PICH) virus in african green monkey kidney (vero,V). Toxic level(>1000 ug/mL); 61-90; format: functional, Chlorocebus sabaeus; method in brief: as §1
Vero [39] = test: Percentage plaque reduction was determined against Sandfly fever (SF) virus in african green monkey kidney (vero,V) at a conc of 25-100 ug/mL. Toxic level(>1000 ug/mL); 61-90; format: functional, Chlorocebus sabaeus
Vero [40] = test: Percentage plaque reduction was determined against yellow fever(YF) virus in african green monkey kidney (vero,V).Toxic level(>1000 ug/mL); 61-90; format: functional, Chlorocebus sabaeus
HEp-2 [41] = test: In vitro antiviral activity against parainfluenza type 3 (para 3) type 1 (HSV-1) virus was determined in human laryngeal epithelioma (HEp-2,H)expressed as virus rating. Toxic level(>1000 ug/mL); format: functional; method in brief: as §2
HEp-2 [42] = test: In vitro antiviral activity against herpes simplex type 1 (HSV-1) virus was determined in human laryngeal epithelioma (HEp-2,H)expressed as virus rating. Toxic level(>1000 ug/mL); format: functional; method in brief: as §2
Vero [43] = test: Percentage plaque reduction was determined against rift valley fever(RVF) virus in african green monkey kidney (vero,V) at a conc of 100-250 ug/mL. Toxic level(>1000 ug/mL); 31-60; format: functional, Chlorocebus sabaeus

## CSc1ncnc2c1cnn2[C@@H]1O[C@H](COC(C)=O)[C@@H](OC(C)=O)[C@H]1OC(C)=O
Vero [1]
  Plaque reduction: 0%
Vero [2]
  Virus rating: 0.5
Vero [3]
  Plaque reduction: 10%
Vero [4]
  Virus rating: 0
Vero [5]
  Plaque reduction: 0%
Vero [6]
  Plaque reduction: 0%
Vero [7]
  Plaque reduction: 0%
Vero [8]
  Plaque reduction: 0%
Vero [9]
  Plaque reduction: 0%
Vero [10]
  Virus rating: 0
Vero [11]
  Plaque reduction: 0%
Vero [12]
  Plaque reduction: 0%
Vero [13]
  Plaque reduction: 10%

## OC[C@H]1O[C@@H](C2=NNC3C(=S)N=CN=C23)[C@H](O)[C@@H]1O (stereo partly drawn)
Vero [14]
  Virus rating: 1
Vero [15]
  Virus rating: 0
Vero [16]
  Plaque reduction: 0%
Vero [17]
  Plaque reduction: 61%
Vero [18]
  Plaque reduction: 0%
Vero [19]
  Plaque reduction: 0%
Vero [20]
  Plaque reduction: 10%
Vero [21]
  Plaque reduction: 61%
Vero [22]
  Virus rating: 1.1
Vero [23]
  Plaque reduction: 10%
Vero [24]
  Plaque reduction: 0%

## OC[C@H]1O[C@@H](c2n[nH]c3c(Cl)ncnc23)[C@H](O)[C@@H]1O
Vero [2]
  Virus rating: 1
Vero [4]
  Virus rating: 0
Vero [10]
  Virus rating: 1.3

## CSc1ncnc2c1ncn2[C@@H]1O[C@H](CO)[C@@H](O)[C@H]1O
Vero [2]
  Virus rating: 2
Vero [4]
  Virus rating: 1.7
Vero [10]
  Virus rating: 2.2

## OC[C@H]1O[C@@H](n2cnc3c(Cl)ncnc32)[C@H](O)[C@@H]1O
Vero [14]
  Virus rating: 1.8
Vero [15]
  Virus rating: 0.4
Vero [22]
  Virus rating: 0.4

## OC[C@H]1O[C@@H](n2ccc3c(S)ncnc32)[C@H](O)[C@@H]1O
Vero [25]
  Virus rating: 0.5
Vero [26]
  Virus rating: 1.1
Vero [27]
  Virus rating: 0.2

## OC[C@H]1OC(n2ncc3c(S)ncnc32)[C@H](O)[C@@H]1O (stereo partly drawn)
Vero [25]
  Virus rating: 0.9
Vero [26]
  Virus rating: 0.7
Vero [27]
  Virus rating: 0

## NC(=O)c1ncnc2c1ncn2C1O[C@H](CO)[C@@H](O)[C@H]1O (stereo partly drawn)
HEp-2 [28]
  Virus rating: 1.4
Vero [25]
  Virus rating: 1.5
Vero [26]
  Virus rating: 0
Vero [27]
  Virus rating: 0.6
HEp-2 [29]
  Virus rating: 0.6
HEp-2 [30]
  Virus rating: 1.1

## CSc1ncnc2c1cnn2C1O[C@H](CO)[C@@H](O)[C@H]1O (stereo partly drawn)
Vero [27]
  Virus rating: 0.2
Vero [31]
  Virus rating: 1
Vero [32]
  Virus rating: 0.2

## NC(=O)c1ncnc2c1ccn2C1O[C@H](CO)[C@@H](O)[C@H]1O (stereo partly drawn)
Vero [14]
  Virus rating: 1.3
Vero [15]
  Virus rating: 0.4
HEp-2 [33]
  Virus rating: 1.2
Vero [22]
  Virus rating: 0.4
HEp-2 [34]
  Virus rating: 0.2
HEp-2 [35]
  Virus rating: 0

## NC(=O)c1ncn([C@@H]2O[C@H](CO)[C@@H](O)[C@H]2O)n1 [RIBAVIRIN]
Vero [25]
  Virus rating: 1.2
HEp-2 [36]
  Virus rating: 1.7
Vero [37]
  Plaque reduction: 10%
Vero [26]
  Virus rating: 1.3
Vero [27]
  Virus rating: 0.6
Vero [38]
  Plaque reduction: 61%
Vero [39]
  Plaque reduction: 61%
Vero [40]
  Plaque reduction: 61%
HEp-2 [41]
  Virus rating: 1.7
HEp-2 [42]
  Virus rating: 1.2
Vero [43]
  Plaque reduction: 31%

## OC[C@H]1O[C@@H](n2cnc3c(S)ncnc32)[C@H](O)[C@@H]1O [THIOINOSINE]
Vero [14]
  Virus rating: 1.1
Vero [15]
  Virus rating: 0.8
Vero [22]
  Virus rating: 1.2
